Source: PubChem
T cell modulator: modulators of CD8 T cell-vesicle binding, primary screen, mouse 2C CD8+ T cells, flow cytometry; response (vesicle binding), % at 7 µM; 330,000 tested, 0.068% active; 2C CD8+ T cell-vesicle binding; active compounds read low; AID 2052, 2009;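 active = response, share of CD8 T cells binding vesicles, and their 90th percentile fluorescence all below set limits, cut at about 80% in these data, passing the limit was not always enough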;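 also: values below 100% mean blocked vesicle binding to the CD8+ T cells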
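System: murine 2C transgenic CD8+ T lymphocytes; also added: QL9-loaded Drosophila micro-vesicles; times: binding 1.5 h at 37 °C; measured by: flow cytometry, PE anti-B7-1 (FL2) versus Alexa647 anti-CD8 (FL8), PFA-fixed; control set: Peptide-free naked vesicles (low) and QL9 vesicles with 0.7% DMSO vehicle (high)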
MCL1-BIM inh: inhibitors of MCL1 binding to BIM-BH3, primary screen, biochemical, fluorescence polarization; Induced myeloid leukemia cell differentiation protein Mcl-1 (Homo sapiens), Q07820; GST-MCL1 / FITC-Bim-BH3 fluorescence polarization; inhibition, % at 10.9 µM; 320,000 tested, 0.68% active; AID 2057, 2009;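 active = inhibition above the mean inhibition of all tested compounds plus 3 SD, set per campaign, cut at about 40% in these data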;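 also: 0% = DMSO wells and 100% = unlabeled Bim-BH3 peptide control; higher means more loss of mP so more displacement of Bim peptide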
Pemphigus Ab inh: inhibitors of pemphigus antibody binding to DSG3, primary screen, biochemical, bead-based, flow cytometry, scFv-GFP | AID 588358, 2011 | DSG3-coupled beads, scFv-anti-DSG3-GFP binding; active compounds read low | binding (percent of control), % at 10 µM | 310,000 tested, 0.48% active | Desmoglein-3 (Homo sapiens), P32926;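 active = binding more than 3 SD below its plate's average and above zero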;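 also: hits lower antibody fragment binding to DSG3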
Target sequence (P32926 whole entry, looked up, the tested form may be a part): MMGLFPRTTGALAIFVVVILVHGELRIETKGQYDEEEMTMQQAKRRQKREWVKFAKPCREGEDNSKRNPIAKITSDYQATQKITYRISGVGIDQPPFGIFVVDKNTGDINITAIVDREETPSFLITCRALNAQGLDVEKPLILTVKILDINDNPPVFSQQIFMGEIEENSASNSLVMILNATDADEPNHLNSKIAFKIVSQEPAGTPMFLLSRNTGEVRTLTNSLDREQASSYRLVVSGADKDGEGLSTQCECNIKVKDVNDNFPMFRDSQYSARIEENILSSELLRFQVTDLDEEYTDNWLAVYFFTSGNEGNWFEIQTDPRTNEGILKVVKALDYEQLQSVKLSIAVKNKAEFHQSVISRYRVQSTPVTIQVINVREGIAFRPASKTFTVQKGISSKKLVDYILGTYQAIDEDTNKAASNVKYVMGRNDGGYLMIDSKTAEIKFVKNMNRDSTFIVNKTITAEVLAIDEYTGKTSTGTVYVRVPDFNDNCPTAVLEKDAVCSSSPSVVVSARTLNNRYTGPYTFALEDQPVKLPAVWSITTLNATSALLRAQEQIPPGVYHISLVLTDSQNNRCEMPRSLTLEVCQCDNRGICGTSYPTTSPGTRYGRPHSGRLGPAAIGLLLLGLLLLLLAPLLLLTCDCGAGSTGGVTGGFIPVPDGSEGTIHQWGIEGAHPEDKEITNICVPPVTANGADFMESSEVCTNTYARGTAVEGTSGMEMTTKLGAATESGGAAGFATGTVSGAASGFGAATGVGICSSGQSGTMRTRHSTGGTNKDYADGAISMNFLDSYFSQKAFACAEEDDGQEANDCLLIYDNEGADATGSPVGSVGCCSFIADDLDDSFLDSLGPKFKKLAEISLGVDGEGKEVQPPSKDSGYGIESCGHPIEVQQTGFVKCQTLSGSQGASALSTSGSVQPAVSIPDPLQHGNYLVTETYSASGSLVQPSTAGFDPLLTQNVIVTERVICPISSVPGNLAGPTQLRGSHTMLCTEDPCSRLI
Bim-Mcl-1: inhibitors of Bim peptide binding to Mcl-1, primary screen, biochemical, bead-based flow cytometry, multiplex; AID 1009, 2008; inhibition, % at 10 µM; Bim peptide-Mcl-1 binding; 190,000 tested, 0.1% active; Induced myeloid leukemia cell differentiation protein Mcl-1 (Homo sapiens), Q07820; in the data active = inhibition above about 40%;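 also: 0% = no compound tracer wells and 100% = peptide blocker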
Mcl1-Noxa inh: Mcl-1/Noxa binding inhibitors, primary screen, biochemical, TR-FRET, 1536-well. AID 1022, 2008. TR-FRET Mcl-1/Noxa peptide binding, 2 h. 220,000 tested, 1.5% active. Induced myeloid leukemia cell differentiation protein Mcl-1 (Homo sapiens), Q07820. inhibition, % at 21.7 µM;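 active = compounds that cut the protein-peptide binding signal by more than 50% relative to plate controls in a single-dose test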;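 also: His-tagged Mcl-1 with rhodamine Noxa BH3 peptide and terbium anti-His antibody; 0% = Mcl-1 plus Noxa peptide wells and 100% = peptide-only wells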
Mcl1 Bid PPI: Mcl-1/Bid binding inhibitors, primary screen, biochemical, TR-FRET, 1536-well; Induced myeloid leukemia cell differentiation protein Mcl-1 (Homo sapiens), Q07820; TR-FRET Mcl-1/Bid-Dy647 peptide binding; inhibition, % at 21.7 µM; 220,000 tested, 0.97% active; AID 1021, 2008;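 active = compounds that cut the binding signal by more than half at the single screening dose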;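 also: His-tagged Mcl-1 with europium anti-His antibody binding Bid BH3 peptide; 0% = Mcl-1 plus peptide wells and 100% = peptide-only wells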
* hit, by the source's call; . = no result given. Compounds with a hit are over-represented: about 2.3% of the library has one in this group of screens.

SMILES	T cell modulator	MCL1-BIM inh	Pemphigus Ab inh	Bim-Mcl-1	Mcl1-Noxa inh	Mcl1 Bid PPI
COc1cccc2cc(C(=O)N3CCCCCCC3)c(=O)oc12	191	3	19*	.	.	.
O=C(CSc1ccc(-c2ccc(F)cc2)nn1)N1CCN(c2ccccc2)CC1	169	-11	84*	4	12	11
COc1ccc(NC(=O)C(=O)NCCN2CCN(C(=O)c3cccs3)CC2)cc1	142	7	100	-2	62*	-1
CN1OC[C@@H]2CN(S(=O)(=O)c3cccc(C(F)(F)F)c3)[C@H](c3ccc(-c4cccnc4)cc3)C[C@@H]21	.	.	107	.	.	.
COc1cc(/C=N/NC(=O)CSc2n[nH]c(=O)[nH]c2=O)cc(OC)c1O	201	10	102	8	61*	-34
CNC(=S)N/N=C/c1c(C)nn(-c2ccccc2)c1Cl	361	-2	102	0	21	-61
Cc1cccc2c1c1ccc3c(c1n2C)C(=O)C=CC3=O	.	.	117	.	108*	40
COCCN(CC(=O)Nc1cccc(C)c1C)C(=O)CN1C(=O)NC2(CCCCC2)C1=O	423	-8	103	.	.	.
O=C(O)c1ccc(C2SCC(=O)N2Cc2ccco2)cc1 (stereo not given)	233	0	99	0	12	-24
O=C1CC(N2CCN(S(=O)(=O)c3ccccc3)CC2)C(=O)N1c1ccccc1 (stereo not given)	214	-5	105	.	92*	-8
Cc1noc(NS(=O)(=O)c2ccc(NC(=O)CSc3ncccn3)cc2)c1C	457	2	104	0	11	15
O=[N+]([O-])c1ccc2nc(SCc3cn4cc(Cl)ccc4n3)[nH]c2c1	261	-4	96	-2	51*	31
CCN1C(=O)N/C(=C/c2ccc(C)o2)C1=O	175	28	110	-5	25	-81
Oc1ccc(/C=N/Nc2ccnc3cc(Cl)ccc23)c(O)c1	70	16	87	.	88*	57*
CC1CC(C)CN(C(=S)Nc2ccc3nc4n(c(=O)c3c2)CCCCC4)C1 (stereo not given)	226	6	118	-1	4	-65
COC(=O)c1ccc(CSc2ncnc3sc(C)c(C)c23)o1	214	20	99	-2	14	59*
C[C@H](CO)N1C[C@H](C)[C@H](CN(C)Cc2ccncc2)Oc2ncc(Br)cc2C1=O	.	.	95	.	.	.
CCC1Oc2ccc(C)cc2N(CC(=O)N(Cc2cccnc2)Cc2ccc(C)o2)C1=O (stereo not given)	495	1	104	1	64*	71*
CC1(C)SC[C@H](C(=O)Nc2cccc(Cl)c2)N1C=O	52*	2	108	.	22	-23
COc1ccc([N+](=O)[O-])cc1NC(=O)COC(=O)C12CC3CC(CC(O)(C3)C1)C2	.	.	99	.	.	.
COc1ccc(C(=O)Oc2ccc(/C=N/NC(=O)c3ccccc3OC)cc2[N+](=O)[O-])cc1	386	-2	-5.1*	-2	37	31
CC(=O)C1=C(O)CC(c2ccccc2)CC1=NCCc1c(C)[nH]c2ccc(C)cc12 (stereo not given)	576	-4	-12*	0	-3	-11
O=C(c1ccco1)N1CCN(C(=O)c2cc(-c3ccccn3)nc3ccc(Cl)cc23)CC1	255	37	98	0	64*	-6
Nc1cc(C(=O)N2CCN(c3cccc(Cl)c3)CC2)ccc1N1CC2CC(C1)c1cccc(=O)n1C2 (stereo not given)	.	.	100	.	.	.
CC(=O)C1=C(O)CC(c2ccccc2)CC1=NCCc1c(C)[nH]c2ccccc12 (stereo not given)	726	-2	102	-2	-6	-3
SMILES	T cell modulator	MCL1-BIM inh	Pemphigus Ab inh	Bim-Mcl-1	Mcl1-Noxa inh	Mcl1 Bid PPI
O=C(Nc1cccc(Cl)c1)Nc1nnc(-c2ccncc2)s1	487	28	101	0	91*	44
NC(=O)c1sc(=S)n2c1[nH]c(=O)c1sccc12	221	6	123	-1	25	-33
CC(=O)N/C(=C\c1ccc(C)o1)C(=O)NCc1ccccc1	218	13	107	.	.	.
COc1ccc(/C=C2\C(=O)N(c3c(Cl)cc(Cl)cc3Cl)N=C2NC(=O)c2cccc([N+](=O)[O-])c2)cc1	273	6	79	0	106*	24
CCN(c1ccccc1)S(=O)(=O)c1ccc(Cl)c(NC(=O)COC(=O)c2cc(O)c3ccccc3c2O)c1	47	22	.	.	55*	-49
Cc1cc(C)cc(N(CC(=O)NC2CCC(C)CC2)S(=O)(=O)c2c(C)noc2C)c1 (stereo not given)	275	6	91*	-6	13	89*
O=C(CSc1nnc(-c2ccccc2O)o1)N1CCCCC1	277	-1	106	.	.	.
O=C1c2ccccc2C(=O)N1CCCn1c2ccc(Cl)cc2c2nc3ccccc3nc21	.	.	98	.	.	.
CC(=O)c1cccc(NC(=O)CCc2nc3sc4c(c3c(=O)[nH]2)CCCC4)c1	123	-4	107	.	.	.
O=C(CSc1nnc(CNC(=O)c2cccs2)o1)Nc1ccccc1F	268	8	102	.	.	.
COc1ccc(NC(=O)c2c(F)cccc2F)cc1S(=O)(=O)Nc1ccc(Br)cc1	345	-6	83	42*	6	-13
O=C(CCCN1C(=O)/C(=C\c2cccc(Br)c2)SC1=S)Nc1ccc(C(=O)O)cc1	.	.	104	.	.	.
CC(=C\c1ccco1)/C=C1/SC(=S)N(CC(=O)O)C1=O	192	6	96	.	28	-47
COC(=O)c1cc2ccccn2c2c(C(=O)OC)c(C(=O)OC)cc1-2	144	21	103	5	22	-73
CC(C)(C)C1=CC(=Nc2ccccc2N)C=C(C(C)(C)C)C1=O	160	3	97	-3	-11	-8
CC(=O)c1ccc(NC(=O)C(C)n2c3ccccc3c3nc(=O)cc(C)n32)cc1 (stereo not given)	610	11	103	.	-4	97*
CCn1c(=O)c(C(=O)CN2CCN(S(=O)(=O)c3cc(C)ccc3C)CC2)c(N)n(Cc2ccccc2)c1=O	190	-9	88*	-1	22	-7
O=c1c2ccccc2sn1-c1ccc(Cl)cc1Cl	.	.	61*	.	.	.
Cc1c(NC(=O)CN2c3ccccc3CC2C)c(=O)n(-c2ccccc2)n1C (stereo not given)	220	2	103*	-2	8	-43
NC1=C(Br)C(=O)c2ncccc2C1=O	.	.	87	.	.	.
COc1ccc(N2C(=O)/C(=C/c3ccc([N+](=O)[O-])cc3)C=C2c2ccccc2)cc1	319	0	75	-1	10	-8
COc1ccc(CCN2C(=O)CC(NC34CC5CC(CC(C5)C3)C4)C2=O)cc1OC (stereo not given)	415	7	104	3	-7	-3
